Data reported in PubChem BioAssay.
The source made the active and inactive calls.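 Rule for the calls, unless noted: active = Her2 level under about 52% in both replicate screens, with viability over 70% of control (limit read from the data); inconclusive = Her2 under the limit in one screen only, or viability under 70%; inactive = Her2 level above the set limit.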

Legend:
[1] = reducers of endogenous Her2 protein level, primary screen, SKBR3 breast tumor cells, AlphaScreen, ATP viability (AID 461); settings: 18-24 h, measured here: SKBR3 viability, ATP luminescence, at 10 µM;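 for Her2 level: lower value means less Her2 protein in the cells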;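 for viability: percent of carrier control wells set as 100% viability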
[2] = target: Receptor tyrosine-protein kinase erbB-2 (Homo sapiens) (UniProt P04626); experiment: as above; settings: 18-24 h, at 10 µM, stronger effect = lower value
Chain of Receptor tyrosine-protein kinase erbB-2 (Homo sapiens) (P04626 whole entry, looked up): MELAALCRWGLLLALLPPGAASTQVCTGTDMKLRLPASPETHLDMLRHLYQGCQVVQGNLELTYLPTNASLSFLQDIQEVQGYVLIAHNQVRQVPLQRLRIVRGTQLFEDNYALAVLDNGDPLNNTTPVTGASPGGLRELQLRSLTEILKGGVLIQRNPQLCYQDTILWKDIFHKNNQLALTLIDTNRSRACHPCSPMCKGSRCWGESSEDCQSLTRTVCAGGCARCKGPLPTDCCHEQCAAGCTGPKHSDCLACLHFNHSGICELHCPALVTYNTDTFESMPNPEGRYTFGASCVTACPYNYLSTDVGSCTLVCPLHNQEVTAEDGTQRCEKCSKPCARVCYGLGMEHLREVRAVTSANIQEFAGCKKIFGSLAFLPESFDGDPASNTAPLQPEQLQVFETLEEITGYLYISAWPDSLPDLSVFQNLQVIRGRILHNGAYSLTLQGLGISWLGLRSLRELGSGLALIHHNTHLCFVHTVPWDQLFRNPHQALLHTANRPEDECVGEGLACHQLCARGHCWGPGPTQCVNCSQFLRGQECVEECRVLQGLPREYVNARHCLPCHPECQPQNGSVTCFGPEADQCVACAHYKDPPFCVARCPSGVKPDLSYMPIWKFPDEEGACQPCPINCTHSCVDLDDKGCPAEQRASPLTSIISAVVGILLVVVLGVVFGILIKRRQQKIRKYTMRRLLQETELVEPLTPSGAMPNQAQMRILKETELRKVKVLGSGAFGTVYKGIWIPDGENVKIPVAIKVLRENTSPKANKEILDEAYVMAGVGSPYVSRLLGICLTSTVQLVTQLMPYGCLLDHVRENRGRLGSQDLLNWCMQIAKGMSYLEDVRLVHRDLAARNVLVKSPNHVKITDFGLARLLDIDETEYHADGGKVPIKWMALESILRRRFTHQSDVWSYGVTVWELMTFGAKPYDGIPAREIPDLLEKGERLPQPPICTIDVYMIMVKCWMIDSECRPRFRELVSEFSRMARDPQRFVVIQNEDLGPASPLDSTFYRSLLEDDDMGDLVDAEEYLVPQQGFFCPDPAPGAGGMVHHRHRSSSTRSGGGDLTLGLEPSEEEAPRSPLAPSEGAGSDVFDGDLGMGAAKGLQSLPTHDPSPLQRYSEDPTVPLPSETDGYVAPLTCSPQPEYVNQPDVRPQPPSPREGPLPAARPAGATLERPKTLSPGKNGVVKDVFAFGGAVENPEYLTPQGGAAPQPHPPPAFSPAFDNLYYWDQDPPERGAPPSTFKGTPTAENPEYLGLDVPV

[3] = SK-BR-3 cell growth inhibitors, pilot screen, 24 h, human (AID 572;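 active = viability at or below 10% of carrier control in both of two separate runs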;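 note: compound exposure lasted between 18 and 24 h rather than exactly 24 h; 100% = carrier-treated control wells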); settings: SK-BR-3 viability, CellTiter-Glo luminescence, at 10 µM, stronger effect = lower value
[4] = HUVEC growth inhibition – cell-based, human, primary screen (AID 575;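 active = viability at or below 30% in both replicate assays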;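 note: 100% = median of untreated cell wells with 0.1% DMSO on each plate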); settings: HUVEC proliferation, CellTiter-Glo luminescence, 72 h; at 10 µM; stronger effect = lower value
In short: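 Test system: primary human umbilical vein endothelial cells. Quantity: 1250 cells/well. Compound: single 10 µM dose, 0.1% DMSO, from 5x medium stock. Timing: 72 h treatment at 37 °C. Detection: ATP-based CellTiter-Glo luminescent read. Benchmarks: vehicle and MePR control wells. Format: 384-well plates coated with collagen.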

[5] = growth inhibitors of H69AR lung tumor, primary screen, human, duplicate replicates (AID 580;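 active = viability at or under a set limit in both replicates, limit being median viability minus 3 SD, cut at about 48% in these data, passing the limit was not always enough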;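 note: 100% = mean luminescence of untreated wells and 0% = no signal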); settings: H69AR lung tumor cells viability, ATP luminescence, 72 h; at 10 µM; stronger effect = lower value
[6] = reversal of MRP1-mediated doxorubicin resistance, pilot screen, H69AR cells, doxorubicin co-treatment (AID 601;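 active = viability loss from added drug above about 55%, and viability with drug at most 40%, in both replicates, limit read from the data, passing the limit was not always enough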); settings: CellTiter-Glo, 72 h, at 10 µM; for differential viability (reversal): stronger effect = higher value
[7] = 384-well plate pilot, post-Golgi transport modulator project, inhibition of yeast transport mutant growth (AID 636; in the data active = inhibition above about 31%); settings: absorbance 615 nm, about 18 h, stronger effect = higher value
[8] = growth suppression of yeast trafficking mutant, preliminary HTS, modulators of trafficking downstream of Golgi apparatus project, 1536-format plate, OD 615 nm (AID 637; in the data active = inhibition above about 30%); settings: yeast transport mutant growth, absorbance 615 nm, 18 h; stronger effect = higher value
[9] = H69AR cells + 2 uM doxorubicin, measured here: viability with 2 uM doxorubicin, stronger effect = lower value
[10] = H69AR cells, compound alone cytotoxicity

Row | SMILES | viability [1] | Her2 level [2] | viability [3] | viability [4] | viability [5] | differential viability (reversal) ([6]; H69AR cells + 2 uM doxorubicin) | viability [6, 9] | viability [6, 10] | inhibition [7] | inhibition [8]
1 | COc1ccc(NC(=O)C(C)NS(=O)(=O)c2ccc(NC(C)=O)cc2)cc1Cl (stereo not given) | 124% | 97% (inactive) | 124% (inactive) | 103% (inactive) | 95% (inactive) | 7.65% (inactive) | 87.4% | 95% | -6% (inactive) | -1.75% (inactive)
2 | CCOC(=O)c1c(NC(=O)CSc2nc3c(c(=O)n(C)c(=O)n3C)n2C(C)C)sc(C)c1C | 106% | 94% (inactive) | 106% (inactive) | 91.4% (inactive) | 89.9% (inactive) | -2.12% (inactive) | 92.1% | 89.9% | -0.53% (inactive) | -3.23% (inactive)
3 | O=C1c2oc3ccccc3c(=O)c2C(c2ccccn2)N1Cc1ccccc1 (stereo not given) | 91.5% | 110% (inactive) | 91.5% (inactive) | 95.6% (inactive) | 104% (inactive) | 9.52% (inactive) | 94.7% | 104% | 1.07% (inactive) | -8.87% (inactive)
4 | O=S1(=O)CCC(NS(=O)(=O)/C=C/c2ccccc2)C1 (stereo not given) | 110% | 104% (inactive) | 110% (inactive) | 93.4% (inactive) | 99.2% (inactive) | 9.1% (inactive) | 90.1% | 99.2% | -6.22% (inactive) | -3.11% (inactive)
5 | O=c1c(CN2CCN(Cc3ccccc3)CC2)coc2ccc(Cl)cc12 | 90% | 85.5% (inactive) | 90% (inactive) | 100% (inactive) | 95.7% (inactive) | 12.5% (inactive) | 83.3% | 95.7% | -4.81% (inactive) | -6.89% (inactive)
6 | COc1ccc(CCNC(=O)c2cnc3scc(C)n3c2=O)cc1OC | 78% | 89% (inactive) | 78% (inactive) | 90.4% (inactive) | 94.8% (inactive) | 1.87% (inactive) | 92.9% | 94.8% | -6.27% (inactive) | 2% (inactive)
7 | CC(C)=CCCC(C)NC(=O)NC1CCCCC1 (stereo not given) | 91% | 94% (inactive) | 91% (inactive) | 106% (inactive) | 107% (inactive) | 18% (inactive) | 88.6% | 107% | -5.33% (inactive) | 2.74% (inactive)
8 | CCOC(=O)C1CCN(C(=O)c2ccc(OC)cc2OC)CC1 | 102% | 112% (inactive) | 102% (inactive) | 110% (inactive) | 106% (inactive) | 5.9% (inactive) | 100% | 106% | -6.13% (inactive) | 6.13% (inactive)
9 | S=c1[nH]nc(-c2ccco2)n1-c1cccc2ccccc12 | 102% | 98.5% (inactive) | 102% (inactive) | 78.5% (inactive) | 96.9% (inactive) | 3.69% (inactive) | 93.2% | 96.9% | -0.54% (inactive) | 14.6% (inactive)
10 | CCn1c(CC(=O)Nc2cccc(OC)c2)nnc1SCC(=O)Nc1nccs1 | 98% | 102% (inactive) | 98% (inactive) | 94.5% (inactive) | 101% (inactive) | 4.37% (inactive) | 97% | 101% | -7.6% (inactive) | -2.26% (inactive)
11 | O=C1CC(=O)N(Cc2cccs2)C(=O)N1 | 93.5% | 99% (inactive) | 93.5% (inactive) | 103% (inactive) | 101% (inactive) | 6.82% (inactive) | 94% | 101% | -2.76% (inactive) | -3.82% (inactive)
12 | CCCN(CCC)CCNC(=O)C(NS(=O)(=O)c1ccc2c(c1)CCC(=O)N2)c1ccccc1 (stereo not given) | 87.5% | 86.5% (inactive) | 87.5% (inactive) | 108% (inactive) | 89.4% (inactive) | 0.46% (inactive) | 89% | 89.4% | 1.05% (inactive) | -1.45% (inactive)
13 | CCn1nnc(-c2ccccc2NC(=O)c2ccc(-n3cnnn3)cc2)n1 | 95.5% | 87% (inactive) | 95.5% (inactive) | 67.7% (inactive) | 75.7% (inactive) | 1.74% (inactive) | 73.9% | 75.7% | -0.79% (inactive) | 1.15% (inactive)
14 | O=C1CC(N2CCC(C(=O)N3CCCCC3)CC2)C(=O)N1 (stereo not given) | 110% | 91.5% (inactive) | 110% (inactive) | 94.4% (inactive) | 96.9% (inactive) | 10% (inactive) | 86.8% | 96.9% | -2.63% (inactive) | 3.71% (inactive)
15 | CCOC(=O)c1oc2ccccc2c1NC(=O)COC | 108% | 91.5% (inactive) | 108% (inactive) | 99.5% (inactive) | 102% (inactive) | 9.07% (inactive) | 93.2% | 102% | -4.73% (inactive) | -3.93% (inactive)
16 | Cc1cc(C(=O)N2CCN(C/C=C/c3ccccc3)CC2)no1 | 92.5% | 97.5% (inactive) | 92.5% (inactive) | 93.8% (inactive) | 93.2% (inactive) | 0.745% (inactive) | 92.5% | 93.2% | -4.05% (inactive) | 2.62% (inactive)

Row | SMILES | viability [1] | Her2 level [2] | viability [3] | viability [4] | viability [5] | differential viability (reversal) ([6]; H69AR cells + 2 uM doxorubicin) | viability [6, 9] | viability [6, 10] | inhibition [7] | inhibition [8]
17 | CN(C(=O)CSc1nc2c(c(=O)[nH]1)CCCC2)C1CCCCC1 | 95% | 105% (inactive) | 95% (inactive) | 77.1% (inactive) | 93.3% (inactive) | 1.09% (inactive) | 92.2% | 93.3% | -1.97% (inactive) | -8.89% (inactive)
18 | O=C(CSCc1cnn(-c2ccccc2)c1-n1cccc1)NCC1CCCO1 (stereo not given) | 97.5% | 85% (inactive) | 97.5% (inactive) | 94.1% (inactive) | 93.7% (inactive) | -10.7% (inactive) | 104% | 93.7% | -4.59% (inactive) | -2.7% (inactive)
19 | O=C(CCCC(=O)OCC(=O)NC1CCCC1)Nc1ccccn1 | 95.5% | 88% (inactive) | 95.5% (inactive) | 98.1% (inactive) | 96.9% (inactive) | -6.12% (inactive) | 103% | 96.9% | -6.8% (inactive) | 3.28% (inactive)
20 | COc1ccc(OCCOC(=O)c2cccs2)cc1 | 97.5% | 92% (inactive) | 97.5% (inactive) | 111% (inactive) | 109% (inactive) | 19% (inactive) | 89.5% | 109% | -6.22% (inactive) | 5.24% (inactive)
21 | Cc1onc(-c2c(Cl)cccc2Cl)c1C(N)=O | 103% | 116% (inactive) | 103% (inactive) | 100% (inactive) | 106% (inactive) | 13.6% (inactive) | 92.5% | 106% | -2.03% (inactive) | -5.08% (inactive)
22 | CCOc1ccc(-n2c(=O)cc(N3CCN(c4ccccc4)CC3)[nH]c2=O)cc1 | 94% | 84% (inactive) | 94% (inactive) | 96.1% (inactive) | 103% (inactive) | 7.43% (inactive) | 95.6% | 103% | -6.13% (inactive) | 6.07% (inactive)
23 | Cc1cc2c(c(=O)n1CCc1ccccc1)C(C(C)C)C(C#N)=C(N)O2 (stereo not given) | 95% | 87% (inactive) | 95% (inactive) | 93.9% (inactive) | 83.5% (inactive) | -9.34% (inactive) | 92.8% | 83.5% | -4.87% (inactive) | 2.79% (inactive)
24 | Cc1c(C(=O)Nc2cnccn2)oc2ccccc12 | 110% | 72% (inactive) | 110% (inactive) | 58.6% (inactive) | 37.4% (active) | -35.3% (inactive) | 72.7% | 37.4% | -5.6% (inactive) | 3.49% (inactive)
25 | CNC(=O)CC(C(=O)O)c1ccc(OCC(C)C)cc1 (stereo not given) | 90.5% | 102% (inactive) | 90.5% (inactive) | 84.4% (inactive) | 93.9% (inactive) | 4.75% (inactive) | 89.2% | 93.9% | -2.11% (inactive) | 9.84% (inactive)
26 | O=C(Oc1ccc(Cl)cc1N1C(=O)CCC1=O)c1ccco1 | 96.5% | 74% (inactive) | 96.5% (inactive) | 78% (inactive) | 90.9% (inactive) | 3.6% (inactive) | 87.3% | 90.9% | -3.65% (inactive) | 2.46% (inactive)
27 | Cc1cc(=O)[nH]c(=S)n1-c1ccccc1 | 99.5% | 74.5% (inactive) | 99.5% (inactive) | 101% (inactive) | 100% (inactive) | 17.7% (inactive) | 82.6% | 100% | -7.03% (inactive) | 3.33% (inactive)
28 | Cc1ncoc1C(=O)Nc1ccccc1C(N)=O | 104% | 101% (inactive) | 104% (inactive) | 106% (inactive) | 102% (inactive) | 16.3% (inactive) | 85.5% | 102% | -6.08% (inactive) | -1% (inactive)
29 | COc1ccccc1OCCCCNCCO | 95.5% | 116% (inactive) | 95.5% (inactive) | 92% (inactive) | 101% (inactive) | 12.6% (inactive) | 88.7% | 101% | -1.56% (inactive) | -7.83% (inactive)
30 | COc1cc(CN(C)CC(=O)c2[nH]c(C)c(C(C)=O)c2C)ccc1OC(F)F | 104% | 82.5% (inactive) | 104% (inactive) | 97.3% (inactive) | 85% (inactive) | 6.44% (inactive) | 78.6% | 85% | -5.2% (inactive) | -5.08% (inactive)
31 | O=C(CN1CCN(C(=O)c2ccccc2)CC1)Nc1ncc(Br)cc1Br | 76.5% | 100% (inactive) | 76.5% (inactive) | 92.2% (inactive) | 77.9% (inactive) | -6.92% (inactive) | 84.8% | 77.9% | -2.4% (inactive) | -5.74% (inactive)
32 | CN(C)C(=O)CN(c1ccc(F)c(Cl)c1)S(C)(=O)=O | 101% | 111% (inactive) | 101% (inactive) | 92.7% (inactive) | 90.8% (inactive) | -10.3% (inactive) | 101% | 90.8% | -2.11% (inactive) | -7.05% (inactive)
